This is an account of results in ChEMBL document CHEMBL5620424, “Design, synthesis and evaluation of novel 2-phenyl-3-(1H-pyrazol-4-yl)pyridine positive allosteric modulators for the M4 mAChR” (Eur J Med Chem, 2023).

The assay has as its target T1, Muscarinic acetylcholine receptor M4 (Homo sapiens) (UniProt P08173).
T1 sequence (whole entry): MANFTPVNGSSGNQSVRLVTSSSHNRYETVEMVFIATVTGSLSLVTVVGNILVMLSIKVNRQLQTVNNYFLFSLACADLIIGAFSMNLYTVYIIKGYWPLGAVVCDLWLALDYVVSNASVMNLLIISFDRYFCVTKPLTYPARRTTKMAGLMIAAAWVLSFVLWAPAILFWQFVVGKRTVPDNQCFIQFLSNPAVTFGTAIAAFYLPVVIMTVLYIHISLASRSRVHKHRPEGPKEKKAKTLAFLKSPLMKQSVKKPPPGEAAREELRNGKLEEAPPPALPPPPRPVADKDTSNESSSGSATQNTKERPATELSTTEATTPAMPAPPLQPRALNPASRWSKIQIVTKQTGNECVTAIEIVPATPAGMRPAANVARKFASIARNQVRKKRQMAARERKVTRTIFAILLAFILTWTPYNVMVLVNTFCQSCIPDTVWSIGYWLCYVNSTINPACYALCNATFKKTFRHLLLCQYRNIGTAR
The assay can be described thus: Positive allosteric modulation at human M4 mAChR expressed in Flp-In-CHO cells co-expressing CAMYEL biosensor assessed as ACh-mediated cAMP signalling co-operativity (log alpha beta) incubated for 5 mins by BRET assay. Format: functional, cell-based. To be noted: filed as positive allosteric modulator. Summed up: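 CAMYEL-transfected FlpInCHO-hM4 cells (48 h post-transfection) given ACh and modulator concentration ranges in full interaction design, 5 min at 37 °C; BRET read with coelenterazine h. Fit to complete operational model of allosterism and agonism with ACh KA and modulator KB fixed from binding assays. Gives log τB and log αβ. 4–5 experiments in duplicate.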
On the technique in general: Bioluminescence resonance energy transfer reports proximity on the nanometre scale.

As for `Cc1ccc(-c2cnn(CC3CCCC3)c2)c(-c2ccc3c(c2)C(=O)N(C)C3)n1`, the log(activity) amounted to 2.34.
With `Cc1ccc(-c2cnn(CC3CCCC3)c2)c(-c2ccc(N)c([N+](=O)[O-])c2)n1` the figure was 1.91.
Consider `Cc1ccc(-c2cnn(CC3CCCC3)c2)c(-c2ccc(F)c(F)c2)n1`, for which the log(activity) was 2.65.
